Assay outcomes: PubChem BioAssay, several laboratories
EBI2 block: EBI2 (human) antagonism | EBI2 beta-arrestin recruitment, luminescence, 7a,25-OHC stimulated | inhibition, % at 5 µM | actives 0.81% (n = 360,000); in the data active = inhibition above about 38%;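 also: enzyme fragment complementation signal reports receptor beta-arrestin coupling in cells; 0% = agonist plus DMSO wells and 100% = wells without agonist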
APJ antag: APJ receptor antagonism; AID 2521; CHO-K1 APJ beta-arrestin complementation, luminescence; inhibition, % at 20 µM; actives 0.32% (n = 330,000); P35414;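 active = inhibition above about 40% at 20 µM, limit read from the data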;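 also: cells challenged with 10 nM apelin-13 agonist together with compound; plate controls were apelin-13 plus DMSO wells for no effect and DMSO wells lacking apelin-13 for full effect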
APJ ag: activates the human apelin receptor APJ | P35414 | CHO-K1 APJ PathHunter beta-arrestin, luminescence; 0% DMSO wells, 100% apelin | activation, % at 20 µM | actives 0.11% (n = 330,000) | AID 2520;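 active = activation more than six SD over the plate average, tested at 20 µM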;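 also: 0% = DMSO alone and 100% = apelin-13 at 10 nM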
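Assay system – PathHunter CHO-K1 APJ (AGTRL-1) beta-arrestin reporter cells · Compound – one dose, 20 µM compound, 1% DMSO · Timing – compound 90 min 25 °C, reagent 1 h · Measured by – luminescence from split beta-galactosidase complementation, Galacton Star/Emerald II substrate · Measure – beta-arrestin recruitment to APJ as agonist activity, luminescent signal · Benchmarks – DMSO vs Apelin-13 10 nM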
HTR2A ag: mouse HTR2A agonism via beta-arrestin recruitment | activation, % at 7.6 µM | P35363 | CHO-K1 mHTR2A beta-arrestin complementation, luminescence; percent of 30 µM serotonin response | actives 0.66% (n = 360,000);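 active = activation above a run cutoff, the mean activation of all tested compounds plus 3 SD, cut at about 14% in these data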;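 also: 0% = plate median of compound wells and 100% = 30 µM serotonin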
CCR6 antagonist: antagonists of human CCR6 receptor; P51684; CHO-K1 CCR6 PathHunter beta-arrestin, luminescence, CCL20-stimulated; actives 0.49% (n = 340,000); inhibition, % at 20 µM; AID 493098;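 active = compounds whose inhibition of the agonist-driven luminescence signal at 20 µM reaches about 50%, limit read from the data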;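 also: cells stimulated with CCL20 at 14 nM final; plate controls were DMSO with CCL20 for no effect and DMSO without agonist for full effect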
CXCR6 inh: CXCR6 (human) receptor inhibition; CHO-K1 PathHunter CXCR6 beta-arrestin, luminescence; inhibition, % at 20 µM; actives 0.36% (n = 360,000); AID 602244; in the data active = inhibition above about 34%, passing the limit was not always enough;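 also: antagonist mode with CXCL16 agonist at 10 nM final; 0% = 10 nM CXCL16 with DMSO and 100% = unstimulated wells without agonist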
Target sequence (O00574 whole entry, looked up): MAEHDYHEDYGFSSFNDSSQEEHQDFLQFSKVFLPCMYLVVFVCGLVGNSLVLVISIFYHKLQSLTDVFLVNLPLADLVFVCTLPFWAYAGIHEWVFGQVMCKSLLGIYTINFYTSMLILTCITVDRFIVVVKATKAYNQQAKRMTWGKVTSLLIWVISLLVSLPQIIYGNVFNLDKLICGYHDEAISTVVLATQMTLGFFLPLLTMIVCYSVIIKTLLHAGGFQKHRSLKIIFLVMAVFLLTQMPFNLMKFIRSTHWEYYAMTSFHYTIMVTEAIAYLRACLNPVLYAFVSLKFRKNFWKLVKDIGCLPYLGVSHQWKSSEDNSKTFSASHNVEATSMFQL
EBI2 antag conf: confirmation of human EBI2 receptor antagonists; shares compounds with EBI2 block; EBI2 beta-arrestin luminescence, 7a,25-OHC antagonism; inhibition, % at 5 µM; actives 29% (n = 2,400); AID 651997;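 active = inhibition of at least 50%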
EBI2 agonist: counter-screen for EBI2 antagonists: EBI2 agonist activity. shares compounds with EBI2 block. EBI2-expressing cells, agonist mode, luminescence, 60 min; 0% vehicle, 100% 7α,25-dihydroxycholesterol control. activation, % at 5 µM. 2,400 tested, under 10 active. AID 652000;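 active = activation of at least 50%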
bGal cs: inhibits E. coli beta-galactosidase, counter-screen for EBI2 antagonists | AID 652176 | shares compounds with EBI2 block | purified beta-galactosidase, luminescent Galacton Star, 15 min | inhibition, % at 5 µM | actives 1% (n = 2,400);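 active = replicate-average signal at least 3 plate SD below neutral wells, shown as high inhibition, flagging enzyme-inhibiting false positives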;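 also: 0% = DMSO wells with enzyme and 100% = wells lacking enzyme; higher means stronger loss of beta-gal luminescence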
Active calls of the source: *; · = not tested or not shown. Most compounds without a hit are left out; they make up all but 2.1% or so of the library.

SMILES	EBI2 block	APJ antag	APJ ag	HTR2A ag	CCR6 antagonist	CXCR6 inh	EBI2 antag conf	EBI2 agonist	bGal cs
COc1ccccc1C(=O)Nc1ccnn1C1CCN(Cc2cnn(C)c2C)CC1	-9.4	12.3	2.5	-6.1	17.7	-0.7	·	·	·
O=C(c1cc(-c2cccc(O)c2)on1)N1CCN(C(c2ccccc2)c2ccccc2)CC1	90.3*	-0.2	-1.1	0.8	8.4	-1.3	73.1*	-0.1	4.3
CCOc1ccc(NC(=S)N2CCC(C(O)(c3ccccc3)c3ccccc3)CC2)cc1	44.4*	-13.7	1.8	-3.1	9.0	2.5	2.3	-0.8	-7.5
CC(SC(=S)N(C)Cc1cccs1)C(=O)O (configuration not stated)	-1.0	0.9	2.8	0.8	9.6	-4.3	·	·	·
Cc1ccc2cc3cc(C(=O)N4CCN(Cc5ccccc5)CC4)sc3nc2c1	80.4*	-3.8	-2.7	-5.1	-0.3	4.8	53.2*	0.0	-16.6
COc1cc2nc(CN3CCN(S(=O)(=O)c4ccccc4[N+](=O)[O-])CC3)[nH]c(=O)c2cc1OC	45.2*	·	·	0.2	·	1.0	31.3	1.2	4.2
CCOC(=O)N1CCN(C(=O)c2cc3sccc3n2C)CC1	7.0	-9.8	-1.6	7.1	5.5	6.4	·	·	·
O=C(NCCCc1ccccc1)C1CCC(=O)N(Cc2ccc(Cl)cc2)C1 (configuration not stated)	34.8	2.5	0.2	-7.6	4.7	-1.5	·	·	·
CSc1cc(-c2ccc(Cl)cc2)c(C(=O)NN)s1	13.4	-5.5	2.2	-6.2	-0.7	-9.9	·	·	·
COc1cc(NC(=O)N2CCc3nc(Nc4cc(Cl)cc(Cl)c4)ncc3C2)cc(OC)c1OC	47.1*	·	·	-2.9	·	-4.5	7.1	-0.1	-15.1
Cc1ccc(NC(=O)COC(=O)Cc2c[nH]c3ccccc23)cc1	-6.1	·	·	-5.9	·	-3.3	·	·	·
COCCCNC(=O)c1cc2cc3cc(OC)ccc3nc2o1	-4.4	19.5	-1.8	-2.6	-2.6	-5.0	·	·	·
Cc1csc(=O)n1CC(=O)OCC(=O)Nc1ccc(F)c(F)c1	0.8	-7.3	-5.8	7.0	3.0	-0.8	·	·	·
Cc1cc(C#N)c(C)c(SCc2[nH]nc3c2C(c2ccccc2)C(C#N)=C(N)O3)n1 (configuration not stated)	67.7*	3.8	-1.0	1.3	19.8	7.5	54.8*	-0.2	6.7
CC(NC(=O)/C=C/c1ccc(Br)cc1)c1ccc(Cl)cc1 (configuration not stated)	53.7*	-14.5	1.4	-2.7	12.1	-5.8	31.2	-0.3	-8.1
O=c1cc(CN2CCN(Cc3ccccc3)CC2)c2cc(Cl)ccc2o1	7.5	·	·	-4.5	2.6	11.8	·	·	·
CS(=O)(=O)N(CC(=O)NCCSc1ccc(Cl)cc1)c1ccc2c(c1)OCO2	87.1*	6.7	-0.3	-7.0	39.0	-8.5	63.3*	-0.1	3.2
CSc1ccc(CCNC(=O)c2ccc(CS(=O)Cc3ccc(Cl)cc3)o2)cc1 (configuration not stated)	53.8*	4.7	5.0	-2.3	17.3	-16.4	7.4	-0.3	-11.9
CC(C)NCC(O)c1ccc(O)c(O)c1 (configuration not stated)	-2.3	-1.2	-0.8	1.2	7.7	-7.0	·	·	·
CCOc1ccc(NC(=O)CN(C)C(=O)c2ccccc2OCc2c(C)noc2C)cc1OCC	2.7	20.8	-3.2	4.8	13.8	8.2	·	·	·
COC(=O)c1ccc(N2CCC(c3cc(-c4ccc(OC)cc4)n[nH]3)CC2)c([N+](=O)[O-])c1	49.5*	4.9	-2.9	1.2	25.8	10.3	6.2	-0.2	6.0
O=C(CSc1nc2cc([N+](=O)[O-])ccc2n1-c1ccccc1)NCc1ccc2c(c1)OCO2	54.8*	14.5	-3.5	-0.5	3.9	-2.9	24.2	-0.9	-7.8
CC(C)C[C@H](NC(=O)N1CC(=O)Nc2ccccc21)C(=O)N1CCC(C(=O)O)CC1	-7.6	14.4	-2.9	10.1	-1.9	0.1	·	·	·
